The results in this text go back to ChEMBL document CHEMBL4480402, “3,3'-Disubstituted 5,5'-Bi(1,2,4-triazine) Derivatives with Potent in Vitro and in Vivo Antimalarial Activity” (J Med Chem, 2019).

In brackets after ≈: the same amount, converted by molar mass.

A short description of data set [1]: Kinetic solubility of the compound in phosphate buffer at pH 6.5 after 30 mins by nephelometry. It counts as physicochemical. The conditions noted are these: read-out: Kinetic_solubility. Summed up: (§1)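 Kinetic aqueous solubility determined by nephelometry.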
The nature of data set [2]: Kinetic solubility of the compound in HCL buffer at pH 2 after 30 mins by nephelometry. It counts as physicochemical. The conditions noted are these: read-out: Kinetic_solubility. The method in brief: as §1
The nature of data set [3]: Plasma concentration in Swiss mouse at […], iv via bolus administration measured up to 30 mins. It is filed as ADME, organism-based.
Data set [4] in a line: Plasma concentration in Swiss mouse at […], po via gavage administration measured up to 30 mins. It counts as ADME, organism-based. The conditions noted are these: in vivo, 0.5 h.
A short description of data set [5]: Plasma concentration in Swiss mouse at 30 mg/kg, po via gavage administration measured at 60 to 120 mins. It is filed as ADME, organism-based. The conditions noted are these: in vivo. The method in brief: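 Non-fasted male Swiss outbred mice (24–33 g) with free access to food and water, two mice per dose. Dosed by bolus tail-vein IV injection or oral gavage. Blood taken up to 24 h by submandibular bleed or terminal cardiac puncture into tubes with heparin and a stabilization cocktail, at most two samples per mouse. Plasma stored at -20 °C until analysis.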

Data set [6] can be described thus: Apparent permeability across apical to basolateral side in human Caco2 cells assessed as mass balance. It is filed as ADME, cell-based. To be noted: Caco-2, read-out: permeability.
The nature of data set [7]: Apparent permeability across basolateral to apical side in human Caco2 cells assessed as mass balance. It counts as ADME, cell-based. The conditions noted are these: Caco-2, read-out: permeability.
The nature of data set [8]: Apparent permeability across apical to basolateral side in human Caco2 cells. It is filed as ADME, cell-based. To be noted: Caco-2.

As for `CCCSc1nncc(-c2cnnc(SCCC)n2)n1`, the solubility kinetic at 0.5 h in data set [1] and in data set [2] was 3.1 to 6.3 µg/mL (≈ 10.1 to 20.4 µM) throughout.
For `CC(C)CSc1nncc(-c2cnnc(SCC(C)C)n2)n1`, the solubility kinetic at 0.5 h in data set [1] and in data set [2] was 1.6 to 3.1 µg/mL (≈ 4.75 to 9.21 µM) throughout.
In the case of `OCCCSc1nncc(-c2cnnc(SCCCO)n2)n1`, the solubility kinetic at 0.5 h in data set [1] was 60 to 100 µg/mL (≈ 176 to 294 µM); in data set [2] it was 25 to 50 µg/mL (≈ 73.4 to 147 µM).
`COCCSc1nncc(-c2cnnc(SCCOC)n2)n1`: the solubility kinetic at 0.5 h in data set [1] and in data set [2] was 12.5 to 25 µg/mL (≈ 36.7 to 73.4 µM) each time.
As for `COc1nncc(-c2cnnc(OC)n2)n1`, the solubility kinetic at 0.5 h in data set [1] is 50 to 100 µg/mL (≈ 227 to 454 µM); in data set [2] it was > 100 µg/mL.
With `CCCCSc1nncc(-c2cnnc(SCCCC)n2)n1`, the solubility kinetic at 0.5 h in data set [1] and in data set [2] was < 1.6 µg/mL in each case.
On to `CSc1nncc(-c2cnnc(OCCN(C)C)n2)n1`, for which the solubility kinetic at 0.5 h in data set [1] lay in the range of 50 to 100 µg/mL (≈ 170 to 341 µM); in data set [2] it was 25 to 50 µg/mL (≈ 85.2 to 170 µM).
On the same counts, the results for `CSc1nncc(-c2cnnc(SC)n2)n1` are 3.1 to 6.3 µg/mL (≈ 12.3 to 25 µM) and 6.3 to 12.5 µg/mL (≈ 25 to 49.5 µM).
On the same counts, the results for `CSc1nncc(-c2cnnc(SC3CCCC3)n2)n1` are 6.3 to 12.5 µg/mL (≈ 20.6 to 40.8 µM) and 6.3 to 12.5 µg/mL (≈ 20.6 to 40.8 µM).
In the same order, the values of `CSc1nncc(-c2cnnc(SCCCO)n2)n1` are 50 to 100 µg/mL (≈ 169 to 337 µM) and 50 to 100 µg/mL (≈ 169 to 337 µM).
Turning to `CSc1nncc(-c2cnnc(SCCN(C)C)n2)n1`, the solubility kinetic at 0.5 h in data set [1] and in data set [2] was 6.3 to 12.5 µg/mL (≈ 20.4 to 40.4 µM) throughout. Also, in data set [3], the concentration at 0.5 h is > 20 nM. Besides, the Drug uptake entry in data set [4] is recorded as “Not Active”; in data set [5], “Active”. In addition, the figures for the recovery in data set [6] and in data set [7] were 85% and 90%, respectively. The Papp A→B in data set [8] was 49 ×10⁻⁶ cm/s.
